Experiment [1] relates to HCT-116. As to the kind of experiment: Antiproliferative activity against human HCT116 cells after 72 hrs by MTT assay. Type of experiment: functional, cell-based. The conditions noted are these: HCT-116, 72 h.
In experiment [2] the target is Histone deacetylase (Homo sapiens) (UniProt Q13547+O15379+Q9UBN7+Q92769+Q9UQL6+Q8WUI4+Q9BY41+Q96DB2+P56524+Q9UKV0+Q969S8). The conditions noted are these: HeLa, at 1 µM.
Another experiment has as its system MCF7. As to the kind of experiment: Antiproliferative activity against human MCF7 cells after 72 hrs by MTT assay. In kind it is functional, cell-based. The conditions noted are these: MCF7, 72 h.
A further experiment has as its system HeLa. The experiment can be described thus: Antiproliferative activity against human HeLa cells after 72 hrs by MTT assay. Type of experiment: functional, cell-based.
The target in the next experiment is Histone deacetylase. As to the kind of experiment: Inhibition of HDAC in human HeLa cell nuclear extract using fluor de Lys as substrate after 15 mins by fluorimetric analysis. In kind it is protein assay. In short, it runs like this:
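Fluorimetric HDAC kit assay: HeLa nuclear extract (15 μL) combined with 10 μL of 5× compound, then 25 μL fluorogenic substrate added; deacetylation ran 15 min at room temperature and was stopped with TSA-containing developer. Fluorescence read after a further 15 min at excitation 360 nm, emission 460 nm.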

The test system of experiment [3] is HCT-116. The experiment can be described thus: Cell cycle arrest in human HCT116 cells assessed as accumulation at S phase at 2.5 uM after 24 hrs by propidium iodide staining-based flow cytometric analysis (reference value: 36.3%). In kind it is functional. In short, it runs like this:
(§1)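 HCT-116 cells seeded at 2 × 10^5 per well in six-well plates, treated 24 h with compound at 2.5, 5 or 10 μM alongside untreated control, then harvested, fixed in cold 70% ethanol and stained with PI solution (final 50 μg/mL PI, 0.1 mg/mL RNase A, 0.05% Triton X-100) for 40 min at 37 °C. Phase distribution read by flow cytometry.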

Experiment [4] deals with HCT-116. The experiment can be described thus: Cell cycle arrest in human HCT116 cells assessed as accumulation at S phase at 5 uM after 24 hrs by propidium iodide staining-based flow cytometric analysis (reference value: 36.3%). In kind it is functional. In short, it runs like this:
as §1

The test system of experiment [5] is HCT-116. As to the kind of experiment: Cell cycle arrest in human HCT116 cells assessed as accumulation at sub G1 phase after 24 hrs by propidium iodide staining-based flow cytometric analysis. In kind it is functional. The method, boiled down: as §1
Experiment [6] deals with HCT-116. As to the kind of experiment: Cell cycle arrest in human HCT116 cells assessed as accumulation at G2/M phase at 2.5 uM after 24 hrs by propidium iodide staining-based flow cytometric analysis (reference value: 15.6%). Type of experiment: functional. The method, boiled down: as §1
For experiment [7], the system named is HCT-116. As to the kind of experiment: Cell cycle arrest in human HCT116 cells assessed as accumulation at G1 phase at 2.5 uM after 24 hrs by propidium iodide staining-based flow cytometric analysis (reference value: 48.1%). In kind it is functional. The method, boiled down:
as §1

The subject of experiment [8] is HCT-116. The experiment can be described thus: Cell cycle arrest in human HCT116 cells assessed as accumulation at G2/M phase at 5 uM after 24 hrs by propidium iodide staining-based flow cytometric analysis (reference value: 15.6%). In kind it is functional. In short, it runs like this:
as §1

Experiment [9] has as its system HCT-116. The experiment can be described thus: Cell cycle arrest in human HCT116 cells assessed as accumulation at sub G1 phase at 5 uM after 24 hrs by propidium iodide staining-based flow cytometric analysis relative to control. Type of experiment: functional. In short, it runs like this: as §1
Experiment [10] concerns HCT-116. The experiment can be described thus: Cell cycle arrest in human HCT116 cells assessed as accumulation at sub G1 phase at 2.5 uM after 24 hrs by propidium iodide staining-based flow cytometric analysis relative to control. In kind it is functional. The method, boiled down: as §1
Experiment [11] deals with HCT-116. As to the kind of experiment: Cell cycle arrest in human HCT116 cells assessed as accumulation at G2/M phase at 10 uM after 24 hrs by propidium iodide staining-based flow cytometric analysis (reference value: 15.6%). Type of experiment: functional. In short, it runs like this:
as §1

Experiment [12] relates to HCT-116. The experiment can be described thus: Cell cycle arrest in human HCT116 cells assessed as accumulation at G1 phase at 10 uM after 24 hrs by propidium iodide staining-based flow cytometric analysis (reference value: 48.1%). Type of experiment: functional. The method, boiled down: as §1
In experiment [13] the test system is HCT-116. The experiment can be described thus: Cell cycle arrest in human HCT116 cells assessed as accumulation at S phase at 10 uM after 24 hrs by propidium iodide staining-based flow cytometric analysis (reference value: 36.3%). In kind it is functional. In short, it runs like this:
as §1

For experiment [14], the system named is HCT-116. The experiment can be described thus: Cell cycle arrest in human HCT116 cells assessed as accumulation at G1 phase at 5 uM after 24 hrs by propidium iodide staining-based flow cytometric analysis (reference value: 48.1%). In kind it is functional. In short, it runs like this: as §1
The test system of experiment [15] is HCT-116. As to the kind of experiment: Cell cycle arrest in human HCT116 cells assessed as accumulation at sub G1 phase at 10 uM after 24 hrs by propidium iodide staining-based flow cytometric analysis relative to control. Type of experiment: functional. In short, it runs like this:
as §1

The structures appear in SMILES notation.

`O=C(CCCCCCCOc1cccc(-c2nc(N3CCOCC3)c3sccc3n2)c1)NO`: the IC50 in the experiment with HCT-116 [1] is 6.1 µM; with MCF7 it was 11 µM; in the experiment with HeLa, 11.9 µM; at Histone deacetylase, 0.61 µM. This compound displayed an inhibition in experiment [2] of 72%.

Take `O=C(CCCCCCCCOc1cccc(-c2nc(N3CCOCC3)c3sccc3n2)c1)NO`: the IC50 was over 20 µM in the experiment with HCT-116 [1], over 20 µM with MCF7 and 20 µM in the experiment on HeLa. Besides, the inhibition in [2] was found to be 40.6%.

For the compound `O=C(CCCCCCOc1cccc(-c2nc(N3CCOCC3)c3sccc3n2)c1)NO`, the IC50 in the experiment with HCT-116 [1] was found to be 4 µM; with MCF7, 4.8 µM; in the experiment with HeLa, 4 µM; against Histone deacetylase it was 0.38 µM. The Activity is 15.2% in the experiment on HCT-116 [3]; 18.9% in the experiment with HCT-116 [4]; “Dose-dependent effect” in the experiment with HCT-116 [5]; 16.8% in the experiment on HCT-116 [6]; 68.1% in the experiment on HCT-116 [7]; 31.4% in the experiment with HCT-116 [8]. For the same compound, the Activity with HCT-116 [9] was 42.2%; with HCT-116 [10], 30.5%; in the experiment on HCT-116 [11] it was 26.5%; in the experiment on HCT-116 [12], 50.3%; in the experiment with HCT-116 [13], 20.8%; in the experiment on HCT-116 [14], 49.7%. For the same compound, in the experiment on HCT-116 [15], the Activity was found to be 44.5%. This compound gave an inhibition in experiment [2] of 76.8%.

For `O=C(CCCCCCCOc1ccc(-c2nc(N3CCOCC3)c3sccc3n2)cc1)NO`, the IC50 in the experiment on HCT-116 [1] turned out to be 2.9 µM; in the experiment with MCF7, 10 µM; in the experiment with HeLa, 7.4 µM; against Histone deacetylase it was 0.49 µM. The same compound registered an inhibition in experiment [2] of 73.8%.

Consider `O=C(CCCCCCOc1ccc(-c2nc(N3CCOCC3)c3sccc3n2)cc1)NO`, for which the IC50 with HCT-116 [1] amounted to 5.5 µM; with MCF7, 5.2 µM; in the experiment on HeLa, 3 µM. For the same compound, the inhibition in experiment [2] was 61.7%.

`O=C(CCCCCCCCOc1ccc(-c2nc(N3CCOCC3)c3sccc3n2)cc1)NO`: the IC50 in the experiment with HCT-116 [1] was 10.1 µM; in the experiment with MCF7, 18 µM; in the experiment with HeLa, 19 µM. This compound had an inhibition in [2] of 25.4%.

As to `O=C(CCCCCOc1cccc(-c2nc(N3CCOCC3)c3sccc3n2)c1)NO`, the IC50 with HCT-116 [1] came to 12.2 µM; with MCF7 it was 9.9 µM; with HeLa it was 2.4 µM. In addition, the inhibition in experiment [2] amounted to 18.7%.

`O=C(CCCCCOc1ccc(-c2nc(N3CCOCC3)c3sccc3n2)cc1)NO`: the IC50 with HCT-116 [1] was 14 µM; in the experiment with MCF7, over 20 µM; in the experiment with HeLa, 12 µM. This compound showed an inhibition in [2] of 18.8%.
